# From ChEMBL document CHEMBL1148762, “Lysosome and HER3 (ErbB3) selective anticancer agent kahalalide F: semisynthetic modifications and antifungal lead-exploration studies” (J Med Chem, 2007)
# Calls of active or inactive are those of the source. No cut-off for these calls is given here.
# Columns and labels:
# Fusarium oxysporum [1] = test: Fungistatic activity against Fusarium oxysporum at 30 uM after 72 hrs by microtiter plate assay; format: functional, organism-based
# Outline: (§1)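 Conidia come from 7-day potato dextrose agar cultures, filtered and set photometrically (625 nm) to 3 × 10^5 conidia/mL. They are exposed to compound at 30 µM in 96-well microdilution broth at 24 ± 1 °C under a 12 h photoperiod. After 72 h, 20 µL per well is subcultured on drug-free potato dextrose agar at 28 °C for 3 days. No regrowth is scored fungicidal; regrowth is scored fungistatic.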
# Fusarium solani [2] = test: Fungicidal activity against Fusarium solani at 30 uM after 72 hrs by microtiter assay; format: functional, organism-based
# Outline: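 After 72 h of microtiter broth exposure at 30 µM, 20 µL from each well was plated onto compound-free potato dextrose agar and incubated 3 days at 28 °C. No regrowth was scored fungicidal; regrowth was scored fungistatic.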
# Fusarium proliferatum [3] = test: Fungistatic activity against Fusarium proliferatum at 30 uM after 72 hrs by microtiter plate assay; format: functional, organism-based; outline: as §1
# COLO 205 = test: Cytotoxicity against human COLO205 cells; format: functional
# Outline: (§2)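 NCI Developmental Therapeutics Program cell panel. GI50 is the concentration that reduces growth of treated cells to half that of untreated controls. TGI is the concentration that completely halts growth.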
# T47D = test: Cytotoxicity against human T47D cells; format: functional; outline: as §2
# Aspergillus fumigatus = test: Antimicrobial activity against Aspergillus fumigatus ATCC 90906; format: functional, organism-based
# Fusarium oxysporum [4] = test: Antimicrobial activity against Fusarium oxysporum at 0.3 uM after 48 hrs by microtiter assay; format: functional
# Outline: (§3)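 96-well microdilution broth assay with conidia (3 × 10^5 conidia/mL, harvested from 7-day PDA cultures and filtered) against F. oxysporum, F. proliferatum and F. solani at 0.3, 3 and 30 µM. Plates were held at 24 ± 1 °C under a 12 h photoperiod. Growth was read at 620 nm at 24, 48 and 72 h and reported as percent inhibition from mean absorbance with standard error.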
# Hs-578T = test: Cytotoxicity against human HS578T cells; format: functional; outline: as §2
# NCI-H322M = test: Cytotoxicity against human NCI-H322M cells; format: functional; outline: as §2
# Fusarium oxysporum [5] = test: Antimicrobial activity against Fusarium oxysporum at 30 uM after 72 hrs by microtiter assay; format: functional; outline: as §3
# KM12 = test: Cytotoxicity against human KM12 cells; format: functional; outline: as §2
# A549 = test: Cytotoxicity against human A549 cells; format: functional; outline: as §2
# Fusarium oxysporum [6] = test: Antimicrobial activity against Fusarium oxysporum at 0.3 uM after 72 hrs by microtiter assay; format: functional; outline: as §3
# Cryptococcus neoformans = test: Antimicrobial activity against Cryptococcus neoformans ATCC 90113; format: functional, organism-based
# Fusarium oxysporum [7] = test: Antimicrobial activity against Fusarium oxysporum at 3 uM after 72 hrs by microtiter assay; format: functional; outline: as §3
# Fusarium proliferatum [8] = test: Antimicrobial activity against Fusarium proliferatum at 3 uM after 72 hrs by microtiter assay; format: functional; outline: as §3
# SNB-75 = test: Cytotoxicity against human SNB75 cells; format: functional; outline: as §2
# [9] = system: Mycobacterium intracellulare; test: Antimicrobial activity against Mycobacterium intracellular ATCC 23068; format: functional, organism-based
# [10] = system: Mycobacterium tuberculosis; test: Antibacterial activity against Mycobacterium tuberculosis H37Rv at 16 ug/mL by micro plate alamar blue assay; format: functional
# Outline: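 M. tuberculosis H37Rv ATCC 27294 grown in BACTEC 12B medium; microplate Alamar blue assay (MABA). Primary screen at a single concentration of 16 µg/mL, read as percent inhibition.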
# SK-OV-3 = test: Cytotoxicity against human SK-OV3 cells; format: functional; outline: as §2
# Fusarium solani [11] = test: Antimicrobial activity against Fusarium solani at 30 uM after 48 hrs by microtiter assay; format: functional; outline: as §3
# HCC 2998 = test: Cytotoxicity against human HCC2998 cells; format: functional; outline: as §2
# HCT-15 = test: Cytotoxicity against human HCT15 cells; format: functional; outline: as §2
# Fusarium proliferatum [12] = test: Antimicrobial activity against Fusarium proliferatum at 0.3 uM after 72 hrs by microtiter assay; format: functional; outline: as §3
# ACHN = test: Cytotoxicity against human ACHN cells; format: functional; outline: as §2
# Fusarium solani [13] = test: Antimicrobial activity against Fusarium solani at 30 uM after 72 hrs by microtiter assay; format: functional; outline: as §3
# PC-3 = test: Cytotoxicity against human PC3 cells; format: functional; outline: as §2
# Fusarium proliferatum [14] = test: Antimicrobial activity against Fusarium proliferatum at 30 uM after 48 hrs by microtiter assay; format: functional; outline: as §3
# Fusarium solani [15] = test: Antimicrobial activity against Fusarium solani at 0.3 uM after 72 hrs by microtiter assay; format: functional; outline: as §3
# Fusarium oxysporum [16] = test: Antimicrobial activity against Fusarium oxysporum at 3 uM after 48 hrs by microtiter assay; format: functional; outline: as §3
# Fusarium proliferatum [17] = test: Antimicrobial activity against Fusarium proliferatum at 0.3 uM after 48 hrs by microtiter assay; format: functional; outline: as §3
# HT-29 = test: Cytotoxicity against human HT29 cells; format: functional; outline: as §2
# Candida albicans = test: Antimicrobial activity against Candida albicans ATCC 90028; format: functional, organism-based
# DU-145 = test: Cytotoxicity against human DU145 cells; format: functional; outline: as §2
# Fusarium solani [18] = test: Antimicrobial activity against Fusarium solani at 3 uM after 72 hrs by microtiter assay; format: functional; outline: as §3
# Fusarium solani [19] = test: Antimicrobial activity against Fusarium solani at 0.3 uM after 48 hrs by microtiter assay; format: functional; outline: as §3
# Fusarium proliferatum [20] = test: Antimicrobial activity against Fusarium proliferatum at 30 uM after 72 hrs by microtiter assay; format: functional; outline: as §3
# Fusarium proliferatum [21] = test: Antimicrobial activity against Fusarium proliferatum at 3 uM after 48 hrs by microtiter assay; format: functional; outline: as §3
# Fusarium solani [22] = test: Antimicrobial activity against Fusarium solani at 3 uM after 48 hrs by microtiter assay; format: functional; outline: as §3
# Fusarium oxysporum [23] = test: Antimicrobial activity against Fusarium oxysporum at 30 uM after 48 hrs by microtiter assay; format: functional; outline: as §3
# RPMI-8226 = test: Cytotoxicity against human RPMI8226 cells; format: functional; outline: as §2
# Leishmania donovani = test: Antiparasitic activity against Leishmania donovani; format: functional, organism-based
compound,measurement,setting,value
C/C=C1\NC(=O)[C@H](Cc2ccccc2)NC(=O)[C@@H](C(C)C)NC(=O)[C@@H]([C@@H](C)CC)NC(=O)[C@H](NC(=O)[C@H](NC(=O)[C@H](CCCNCc2ccc(F)cc2)NC(=O)[C@H]2CCCN2C(=O)[C@@H](NC(=O)[C@H](NC(=O)[C@H](NC(=O)[C@@H](NC(=O)CCCC(C)C)C(C)C)[C@H](C)O)C(C)C)C(C)C)[C@@H](C)CC)[C@@H](C)OC(=O)[C@H](C(C)C)NC1=O,Activity,Fusarium oxysporum [1],Active
same,Activity,Fusarium solani [2],Active
same,Activity,Fusarium proliferatum [3],Active
C/C=C1\NC(=O)[C@H](Cc2ccccc2)NC(=O)[C@@H](C(C)C)NC(=O)[C@@H]([C@@H](C)CC)NC(=O)[C@H](NC(=O)[C@H](NC(=O)[C@H](CCCNCc2ccc(F)cc2)NC(=O)[C@H]2CCCN2C(=O)[C@H](NC(=O)[C@@H](NC(=O)[C@@H](NC(=O)[C@H](NC(=O)CCCC(C)C)C(C)C)[C@@H](C)O)C(C)C)C(C)C)[C@@H](C)CC)[C@@H](C)OC(=O)[C@H](C(C)C)NC1=O,GI50,COLO 205,0.156 µM
same,TGI,COLO 205,0.315 µM
same,GI50,T47D,0.161 µM
same,TGI,T47D,0.333 µM
same,MFC,Aspergillus fumigatus,> 20 µM
same,MIC,Aspergillus fumigatus,> 20 µM
same,inhibition at 0.3 µM,Fusarium oxysporum [4],0%
same,GI50,Hs-578T,0.212 µM
same,TGI,Hs-578T,0.695 µM
same,GI50,NCI-H322M,0.203 µM
same,TGI,NCI-H322M,0.429 µM
same,inhibition at 30 µM,Fusarium oxysporum [5],94.3%
same,GI50,KM12,0.179 µM
same,TGI,KM12,0.379 µM
same,GI50,A549,0.161 µM
same,TGI,A549,0.34 µM
same,inhibition at 0.3 µM,Fusarium oxysporum [6],0%
same,MFC,Cryptococcus neoformans,10 µM
same,MIC,Cryptococcus neoformans,10 µM
same,inhibition at 3 µM,Fusarium oxysporum [7],0%
same,inhibition at 3 µM,Fusarium proliferatum [8],0%
same,GI50,SNB-75,0.265 µM
same,TGI,SNB-75,0.655 µM
same,MBC,[9],> 20 µM
same,MIC,[9],> 20 µM
same,inhibition at 16 µg/mL,[10],77%
same,GI50,SK-OV-3,0.183 µM
same,TGI,SK-OV-3,0.387 µM
same,inhibition at 30 µM,Fusarium solani [11],97.3%
same,GI50,HCC 2998,0.201 µM
same,TGI,HCC 2998,0.517 µM
same,GI50,HCT-15,0.151 µM
same,TGI,HCT-15,0.289 µM
same,inhibition at 0.3 µM,Fusarium proliferatum [12],0%
same,GI50,ACHN,1.08 µM
same,TGI,ACHN,2.06 µM
same,inhibition at 30 µM,Fusarium solani [13],97.3%
same,GI50,PC-3,0.142 µM
same,TGI,PC-3,0.287 µM
same,inhibition at 30 µM,Fusarium proliferatum [14],97.5%
same,inhibition at 0.3 µM,Fusarium solani [15],0%
same,inhibition at 3 µM,Fusarium oxysporum [16],0%
same,inhibition at 0.3 µM,Fusarium proliferatum [17],0%
same,GI50,HT-29,0.151 µM
same,TGI,HT-29,0.288 µM
same,MFC,Candida albicans,> 20 µM
same,MIC,Candida albicans,> 20 µM
same,GI50,DU-145,0.112 µM
same,TGI,DU-145,0.23 µM
same,inhibition at 3 µM,Fusarium solani [18],0%
same,inhibition at 0.3 µM,Fusarium solani [19],0%
same,inhibition at 30 µM,Fusarium proliferatum [20],96.1%
same,inhibition at 3 µM,Fusarium proliferatum [21],0%
same,inhibition at 3 µM,Fusarium solani [22],16.5%
same,inhibition at 30 µM,Fusarium oxysporum [23],96.6%
same,GI50,RPMI-8226,0.475 µM
same,TGI,RPMI-8226,1.78 µM
C/C=C1\NC(=O)[C@H](Cc2ccccc2)NC(=O)[C@@H](C(C)C)NC(=O)[C@@H]([C@@H](C)CC)NC(=O)[C@H](NC(=O)[C@H](NC(=O)[C@H](CCCNCc2cccs2)NC(=O)[C@H]2CCCN2C(=O)[C@H](NC(=O)[C@@H](NC(=O)[C@@H](NC(=O)[C@H](NC(=O)CCCC(C)C)C(C)C)[C@@H](C)O)C(C)C)C(C)C)[C@@H](C)CC)[C@@H](C)OC(=O)[C@H](C(C)C)NC1=O,IC50,Aspergillus fumigatus,3.22 µM
same,IC50,Cryptococcus neoformans,1.91 µM
same,IC50,[9],12 µM
same,IC50,Candida albicans,3.81 µM
same,IC50,Leishmania donovani,17 µg/mL
C/C=C1\NC(=O)[C@H](Cc2ccccc2)NC(=O)[C@@H](C(C)C)NC(=O)[C@@H]([C@@H](C)CC)NC(=O)[C@H](NC(=O)[C@H](NC(=O)[C@H](CCCNCCCCCC)NC(=O)[C@H]2CCCN2C(=O)[C@H](NC(=O)[C@@H](NC(=O)[C@@H](NC(=O)[C@H](NC(=O)CCCC(C)C)C(C)C)[C@@H](C)O)C(C)C)C(C)C)[C@@H](C)CC)[C@@H](C)OC(=O)[C@H](C(C)C)NC1=O,IC50,Aspergillus fumigatus,3.12 µM
same,IC50,Cryptococcus neoformans,1.93 µM
same,IC50,[9],> 20 µM
same,IC50,Candida albicans,5.69 µM
same,IC50,Leishmania donovani,17 µg/mL
